Measurements reported in ChEMBL document CHEMBL1148425, “New fatty acid oxidation inhibitors with increased potency lacking adverse metabolic and electrophysiological properties” (Bioorg Med Chem Lett, 2004).

Experiments:
[1] = molecular target: T1, Peroxisomal acyl-coenzyme A oxidase 1 (Rattus norvegicus) (UniProt P07872); assay: Inhibition of rat heart mitochondrial Palmitoyl-CoA oxidation at 30 uM
T1 sequence (whole entry): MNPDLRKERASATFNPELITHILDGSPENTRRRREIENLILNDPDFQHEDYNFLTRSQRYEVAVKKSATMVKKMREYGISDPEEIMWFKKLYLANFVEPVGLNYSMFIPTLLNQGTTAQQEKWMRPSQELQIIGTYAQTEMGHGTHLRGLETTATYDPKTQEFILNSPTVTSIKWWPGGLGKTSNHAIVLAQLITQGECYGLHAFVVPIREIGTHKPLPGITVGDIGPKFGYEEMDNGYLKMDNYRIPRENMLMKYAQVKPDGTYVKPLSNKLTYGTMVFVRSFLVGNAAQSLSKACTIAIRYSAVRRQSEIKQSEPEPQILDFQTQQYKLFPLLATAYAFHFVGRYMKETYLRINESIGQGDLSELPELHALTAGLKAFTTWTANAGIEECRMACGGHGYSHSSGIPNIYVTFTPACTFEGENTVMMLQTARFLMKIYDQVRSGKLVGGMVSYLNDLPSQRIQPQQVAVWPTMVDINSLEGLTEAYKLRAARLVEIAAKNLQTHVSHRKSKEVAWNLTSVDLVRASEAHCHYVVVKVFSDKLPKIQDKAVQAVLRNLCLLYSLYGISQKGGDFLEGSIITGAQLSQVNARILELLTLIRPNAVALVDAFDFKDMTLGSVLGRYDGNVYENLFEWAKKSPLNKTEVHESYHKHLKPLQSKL
Procedure, shortened: (§1)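 Rat heart mitochondrial preparations incubated with 1-[¹⁴C]-palmitoylCoA as the long-chain fatty acid oxidation substrate. Oxidation inhibition was reported as % inhibition at the listed test concentration, averaged from two or three measurements.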

[2] = Metabolic stability (% remaining at 30 mins) in human S9.; type: ADME; conditions: human S9 fraction
Procedure, shortened: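 Incubated 30 min with human liver S9 (2 mg/mL protein, NADH added), n=2. Reported as % parent remaining.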

[3] = Maximum concentration in rat after 2 mg/kg peroral administration; type: ADME, organism-based; set-up: dose 2 mg/kg, route oral; conditions: in vivo, po
[4] = Time to reach maximum concentration in rat after 2 mg/kg peroral administration; 4-6; type: ADME, organism-based; set-up: dose 2 mg/kg, route oral; conditions: in vivo, po
[5] = Half life in rat after 2 mg/kg peroral administration; type: ADME, organism-based; set-up: dose 2 mg/kg, route oral; conditions: in vivo, po
Cavia porcellus [6] = species on record: Cavia porcellus; assay: Electrophysiological effect on isolated guinea pig heart as change in H-V interval at 3 uM; type: functional
[7] = Clearance of compound in rat after 1 mg/kg i.v. administration; type: ADME, organism-based; set-up: dose 1 mg/kg, route intravenous; conditions: plasma, iv, read-out: Clp
[8] = Volume of distribution of compound in rat after 1 mg/kg i.v. administration; type: ADME, organism-based; set-up: dose 1 mg/kg, route intravenous; conditions: in vivo, iv, read-out: Vdss
Cavia porcellus [9] = species on record: Cavia porcellus; assay: Electrophysiological effect on isolated guinea pig heart as change in H-V interval at 10 uM; type: functional
Cytochrome P450 1A2 = molecular target: T2, Cytochrome P450 1A2 (Homo sapiens, UniProt P05177); assay: Inhibition of human cytochrome P450 1A2
T2 sequence (P05177 whole entry): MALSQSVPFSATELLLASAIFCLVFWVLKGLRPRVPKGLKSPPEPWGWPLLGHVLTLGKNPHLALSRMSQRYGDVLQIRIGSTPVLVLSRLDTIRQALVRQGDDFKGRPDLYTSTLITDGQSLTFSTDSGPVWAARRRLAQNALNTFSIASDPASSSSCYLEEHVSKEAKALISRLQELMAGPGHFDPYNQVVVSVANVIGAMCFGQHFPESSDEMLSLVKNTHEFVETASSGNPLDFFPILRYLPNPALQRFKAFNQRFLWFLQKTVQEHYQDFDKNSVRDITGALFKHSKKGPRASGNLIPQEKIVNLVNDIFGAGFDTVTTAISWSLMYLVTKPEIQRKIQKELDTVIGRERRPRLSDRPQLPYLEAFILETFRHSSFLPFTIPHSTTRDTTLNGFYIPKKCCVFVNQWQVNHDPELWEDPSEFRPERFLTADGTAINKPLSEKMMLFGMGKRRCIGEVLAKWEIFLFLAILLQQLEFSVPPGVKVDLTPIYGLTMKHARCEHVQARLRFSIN

Cytochrome P450 2C9 = Cytochrome P450 2C9 (Homo sapiens, UniProt P11712); assay: Inhibition of cytochrome P450 2C9 (human)
Cytochrome P450 2C9, sequence (P11712 whole entry): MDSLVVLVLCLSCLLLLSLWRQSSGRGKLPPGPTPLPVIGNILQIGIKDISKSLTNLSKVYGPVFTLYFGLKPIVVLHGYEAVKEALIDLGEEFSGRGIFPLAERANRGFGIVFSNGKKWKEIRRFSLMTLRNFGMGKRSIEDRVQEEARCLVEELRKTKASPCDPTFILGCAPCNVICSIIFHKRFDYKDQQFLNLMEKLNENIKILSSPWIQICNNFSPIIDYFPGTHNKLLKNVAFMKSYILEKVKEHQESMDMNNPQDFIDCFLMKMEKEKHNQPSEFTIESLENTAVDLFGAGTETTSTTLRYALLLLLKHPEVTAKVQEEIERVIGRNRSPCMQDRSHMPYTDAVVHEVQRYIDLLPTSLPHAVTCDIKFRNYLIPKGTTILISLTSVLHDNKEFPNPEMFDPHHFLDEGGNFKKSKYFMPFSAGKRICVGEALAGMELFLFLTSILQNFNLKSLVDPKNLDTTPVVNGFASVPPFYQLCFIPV

Cavia porcellus [10] = species on record: Cavia porcellus; assay: Electrophysiological effect on isolated guinea pig heart as change in S-H interval at 3 uM; type: functional
[11] = Oral bioavailability in rat (dose 2 mg/kg); type: ADME, organism-based; conditions: in vivo
Cavia porcellus [12] = species on record: Cavia porcellus; assay: Electrophysiological effect on isolated guinea pig heart as change in coronary perfusion pressure at 10 uM; type: functional
Cavia porcellus [13] = species on record: Cavia porcellus; assay: Electrophysiological effect on isolated guinea pig heart as change in S-H interval at 10 uM; type: functional
[14] = Total concentration in rat after 1 mg/kg i.v. administration in 24 hours; type: ADME, organism-based; set-up: dose 1 mg/kg, route intravenous; conditions: in vivo, iv
Cavia porcellus [15] = species on record: Cavia porcellus; assay: Electrophysiological effect on isolated guinea pig heart as change in coronary perfusion pressure at 3 uM; type: functional
[16] = Total concentration in rat after 2 mg/kg peroral administration in 24 hours; type: ADME, organism-based; set-up: dose 2 mg/kg, route oral; conditions: in vivo, po
[17] = Half life in rat after 1 mg/kg i.v. administration; type: ADME, organism-based; set-up: dose 1 mg/kg, route intravenous; conditions: in vivo, iv
Cytochrome P450 3A4 [18] = molecular target: T3, Cytochrome P450 3A4 (Homo sapiens, UniProt P08684); assay: Inhibition of human cytochrome P450 3A4
T3 sequence (P08684 whole entry): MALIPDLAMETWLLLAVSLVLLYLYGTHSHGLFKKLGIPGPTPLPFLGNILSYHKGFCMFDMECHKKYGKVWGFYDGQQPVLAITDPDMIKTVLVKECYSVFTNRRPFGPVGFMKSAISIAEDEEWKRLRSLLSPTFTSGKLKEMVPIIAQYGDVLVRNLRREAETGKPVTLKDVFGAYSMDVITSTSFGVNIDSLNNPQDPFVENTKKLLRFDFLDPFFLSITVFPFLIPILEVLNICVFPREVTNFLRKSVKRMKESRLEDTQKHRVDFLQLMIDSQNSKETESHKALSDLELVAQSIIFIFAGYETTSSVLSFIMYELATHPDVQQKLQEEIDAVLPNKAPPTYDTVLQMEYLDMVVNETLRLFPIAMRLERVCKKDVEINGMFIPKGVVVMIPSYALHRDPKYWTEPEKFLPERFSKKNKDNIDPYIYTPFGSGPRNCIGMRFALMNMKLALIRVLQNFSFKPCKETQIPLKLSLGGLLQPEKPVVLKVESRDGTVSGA

[19] = molecular target: T1, Peroxisomal acyl-coenzyme A oxidase 1 (Rattus norvegicus); assay: Inhibition of rat heart mitochondrial Palmitoyl-CoA oxidation at 100 uM; procedure, shortened: as §1
Cytochrome P450 3A4 [20] = molecular target: T3, Cytochrome P450 3A4; assay: Inhibition of cytochrome P450 3A4 (human)

Cc1nc2cc(OC[C@H](O)CN3CCN(CC(=O)N[C@H](C)c4ccccc4)CC3)ccc2s1
inhibition [1]: 23%

Cc1nc2cc(OC[C@H](O)CN3CCN(CC(=O)Nc4cc(Cl)c(Cl)c(Cl)c4)CC3)ccc2s1
remaining at 0.5 h [2]: 34%

Cc1nc2cc(OC[C@H](O)CN3CCN(CC(=O)Nn4nnc5ccccc54)CC3)ccc2s1
inhibition [1]: 16%

Cc1nc2cc(OC[C@H](O)CN3CCN(CC(=O)Nc4cccc(Oc5ccccc5)c4)CC3)ccc2s1
remaining at 0.5 h [2]: 15%

Cc1nc2cc(OC[C@H](O)CN3CCN(CC(=O)NCCc4ccccc4)CC3)ccc2s1
remaining at 0.5 h [2]: 27%

Cc1nc2cc(OC[C@H](O)CN3CCN(CC(=O)Nc4ccccc4Oc4ccccc4)CC3)ccc2s1
inhibition [1]: 34%

Cc1nc2cc(OC[C@H](O)CN3CCN(CC(=O)N[C@H](C)c4cccc5ccccc45)CC3)ccc2s1
inhibition [1]: 24%

Cc1nc2cc(OC[C@H](O)CN3CCN(CC(=O)Nc4cccc5ccccc45)CC3)ccc2s1
remaining at 0.5 h [2]: 50%

Cc1cc(NC(=O)CN2CCN(C[C@@H](O)COc3ccc4sc(C)nc4c3)CC2)c2ccccc2n1
inhibition [1]: 40%

Cc1ccc(NC(=O)CN2CCN(C[C@@H](O)COc3ccc4sc(C)nc4c3)CC2)cc1
remaining at 0.5 h [2]: 51%

Cc1nc2cc(OC[C@H](O)CN3CCN(CC(=O)N[C@@H](C)c4ccccc4)CC3)ccc2s1
remaining at 0.5 h [2]: 23%

Cc1nc2cc(OC[C@H](O)CN3CCN(CC(=O)N[C@H](C)c4ccc5ccccc5c4)CC3)ccc2s1
remaining at 0.5 h [2]: 45%

Cc1nc2cc(OC[C@H](O)CN3CCN(CC(=O)Nc4ccccc4)CC3)ccc2s1
remaining at 0.5 h [2]: 47%

Cc1nc2cc(OC[C@H](O)CN3CCN(CC(=O)N[C@H]4CCCc5ccccc54)CC3)ccc2s1
remaining at 0.5 h [2]: 2%

Cc1nc2cc(OC[C@H](O)CN3CCN(CC(=O)NC4CCCCC4)CC3)ccc2s1
remaining at 0.5 h [2]: 37%

Cc1nc2cc(OC[C@H](O)CN3CCN(CC(=O)Nc4ccc(Oc5ccccc5)cc4)CC3)ccc2s1
remaining at 0.5 h [2]: 18%

Cc1nc2cc(OC[C@H](O)CN3CCN(CC(=O)Nc4cccc5[nH]ccc45)CC3)ccc2s1
remaining at 0.5 h [2]: 35%

Cc1nc2cc(OC[C@H](O)CN3CCN(CC(=O)N[C@@H](C)c4ccc5ccccc5c4)CC3)ccc2s1
remaining at 0.5 h [2]: 14%

Cc1nc2cc(OC[C@H](O)CN3CCN(CC(=O)Nc4ccc(Oc5ccc(Cl)cc5)cc4)CC3)ccc2s1
remaining at 0.5 h [2]: 64%

CCn1c2ccccc2c2cc(NC(=O)CN3CCN(C[C@@H](O)COc4ccc5sc(C)nc5c4)CC3)ccc21
Cmax [3]: 26.3 ng/mL
Tmax [4]: 6 h
half-life [5]: 2.6 h
Delta H-V (Cavia porcellus [6]): 0 ms
remaining at 0.5 h [2]: 62%
clearance [7]: 13.5 mL/min/kg
Vd [8]: 3.4 L/kg
Delta H-V (Cavia porcellus [9]): 0 ms
IC50 (Cytochrome P450 1A2): > 100 µM
IC50 (Cytochrome P450 2C9): > 100 µM
Delta S-H (Cavia porcellus [10]): 0 ms
bioavailability [11]: 17.5%
Delta CPP (Cavia porcellus [12]): -0.4 mmHg
Delta S-H (Cavia porcellus [13]): 1 ms
AUC at 24 h [14]: 1320 ng·h/mL
Delta CPP (Cavia porcellus [15]): 0.7 mmHg
AUC at 24 h [16]: 230 ng·h/mL
half-life [17]: 3 h
IC50 (Cytochrome P450 3A4 [18]): 39 µM

Cc1nc2cc(OC[C@H](O)CN3CCN(CC(=O)NCc4ccc(Cl)cc4)CC3)ccc2s1
remaining at 0.5 h [2]: 16%

Cc1nc2cc(OC[C@H](O)CN3CCN(CC(=O)Nc4ccc(Cl)c(Cl)c4)CC3)ccc2s1
remaining at 0.5 h [2]: 29%

Cc1nc2cc(OC[C@H](O)CN3CCN(CC(=O)Nc4ccc(C#N)cc4)CC3)ccc2s1
inhibition [1]: 42%

Cc1nc2cc(OC[C@H](O)CN3CCN(CC(=O)N[C@@H](C)c4cccc5ccccc45)CC3)ccc2s1
remaining at 0.5 h [2]: 10%

Cc1nc2cc(OC[C@H](O)CN3CCN(CC(=O)Nc4ccc5c(c4)CCCC5)CC3)ccc2s1
remaining at 0.5 h [2]: 2%

Cc1nc2cc(OC[C@H](O)CN3CCN(CC(=O)Nc4ccc5c(c4)CCC5)CC3)ccc2s1
remaining at 0.5 h [2]: 15%

Cc1nc2cc(OC[C@H](O)CN3CCN(CC(=O)Nc4cccc5nsnc45)CC3)ccc2s1
remaining at 0.5 h [2]: 11%

Cc1nc2cc(OC[C@H](O)CN3CCN(CC(=O)NCC4CCCCC4)CC3)ccc2s1
remaining at 0.5 h [2]: 29%

Cc1nc2cc(OC[C@H](O)CN3CCN(CC(=O)Nc4ccccc4-c4ccccc4)CC3)ccc2s1
inhibition [1]: 39%

Cc1nc2cc(OC[C@H](O)CN3CCN(CC(=O)NC4Cc5ccccc5C4)CC3)ccc2s1
remaining at 0.5 h [2]: 2%

Cc1nc2cc(OC[C@H](O)CN3CCN(CC(=O)Nc4ccc(C(N)=O)cc4)CC3)ccc2s1
inhibition [19]: 35%

Cc1nc2cc(OC[C@H](O)CN3CCN(CC(=O)N[C@H](C)c4ccc(F)cc4)CC3)ccc2s1
inhibition [1]: 40%

Cc1nc2cc(OC[C@H](O)CN3CCN(CC(=O)Nc4cccc(-c5ccccc5)c4)CC3)ccc2s1
IC50 (Cytochrome P450 3A4 [20]): 37 µM
Delta H-V (Cavia porcellus [6]): 0 ms
remaining at 0.5 h [2]: 58%
IC50 (Cytochrome P450 1A2): 6 µM
IC50 (Cytochrome P450 2C9): 24 µM
Delta S-H (Cavia porcellus [10]): 3 ms
Delta CPP (Cavia porcellus [15]): -4.3 mmHg

Cc1nc2cc(OC[C@H](O)CN3CCN(CC(=O)Nc4cccc5cccnc45)CC3)ccc2s1
remaining at 0.5 h [2]: 12%

Cc1nc2cc(OC[C@H](O)CN3CCN(CC(=O)N[C@@H]4CCc5ccccc54)CC3)ccc2s1
inhibition [1]: 50%

COc1ccc(NC(=O)CN2CCN(C[C@@H](O)COc3ccc4sc(C)nc4c3)CC2)cc1
remaining at 0.5 h [2]: 41%

Cc1nc2cc(OC[C@H](O)CN3CCN(CC(=O)Nc4ccc(Cl)c(C(F)(F)F)c4)CC3)ccc2s1
remaining at 0.5 h [2]: 25%

Cc1nc2cc(OC[C@H](O)CN3CCN(CC(=O)N[C@@H](C)c4ccc(F)cc4)CC3)ccc2s1
remaining at 0.5 h [2]: 10%

Cc1nc2cc(OC[C@H](O)CN3CCN(CC(=O)N[C@H]4CCc5ccccc54)CC3)ccc2s1
remaining at 0.5 h [2]: 1%

Cc1nc2cc(OC[C@H](O)CN3CCN(CC(=O)Nc4ccc(-c5ccccc5)cc4)CC3)ccc2s1
IC50 (Cytochrome P450 3A4 [20]): 7.9 µM
Delta H-V (Cavia porcellus [6]): 0.5 ms
remaining at 0.5 h [2]: 63%
IC50 (Cytochrome P450 1A2): 31 µM
IC50 (Cytochrome P450 2C9): 30 µM
Delta S-H (Cavia porcellus [10]): 5 ms
Delta CPP (Cavia porcellus [15]): -6.6 mmHg

Cc1nc2cc(OC[C@H](O)CN3CCN(CC(=O)Nc4cccc5ncccc45)CC3)ccc2s1
remaining at 0.5 h [2]: 2%

Cc1nc2cc(OC[C@H](O)CN3CCN(CC(=O)Nc4ccc(C(F)(F)F)cc4)CC3)ccc2s1
remaining at 0.5 h [2]: 28%
